# Tests used:
# [1] = tested on: HepG2; experiment: Hepatoprotective activity against APAP-induced toxicity in human HepG2 cells assessed as cell survival rate at 10 uM after 48 hrs by MTT assay relative to control; type: functional; details: HepG2, 48 h, read-out: Survival
# Procedure, shortened: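 HepG2 cells were co-treated with compound (10 μM final) and acetaminophen (10 mM final per methods; results text cites 8 mM) for 48 h. Bicyclol served as positive control and DMSO as negative control. MTT (0.5 mg/mL) was added for 4 h at 37 °C, formazan dissolved in DMSO, and A570 read. Survival = mean OD treated / mean OD solvent control.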
# [2] = tested on: A549; experiment: Cytotoxicity against human A549 cells measured after 72 hrs by MTT assay; details: A549, 72 h
# [3] = tested on: MCF7; experiment: Cytotoxicity against human MCF7 cells measured after 72 hrs by MTT assay; details: MCF7, 72 h
# [4] = tested on: BGC-823; experiment: Cytotoxicity against human BGC823 cells measured after 72 hrs by MTT assay; details: BGC-823, 72 h
# [5] = tested on: HCT-116; experiment: Cytotoxicity against human HCT116 cells measured after 72 hrs by MTT assay; details: HCT-116, 72 h
# [6] = tested on: HepG2; experiment: Cytotoxicity against human HepG2 cells measured after 72 hrs by MTT assay; details: HepG2, 72 h
compound,measurement,setting,value
CC(C)[C@H]1CC[C@H](C(=O)O)[C@H]2CCC(C(=O)O)=C[C@@H]21,viability at 10 µM,[1],33.2 to 41.6%
COC(=O)c1cc(OC)c2c(c1-c1c(CO)cc(OC)c3c1OCO3)OCO2 [BICYCLOL],viability at 10 µM,[1],31.9%
CC(=O)O[C@H]1C(=O)[C@@]2(C)[C@H]([C@H](OC(=O)c3ccccc3)[C@]3(O)C[C@H](OC(=O)[C@H](O)[C@@H](NC(=O)c4ccccc4)c4ccccc4)C(C)=C1C3(C)C)[C@]1(OC(C)=O)CO[C@@H]1C[C@@H]2O [PACLITAXEL],IC50,[2],13.7 nM
same,IC50,[3],0.2 nM
same,IC50,[4],0.4 nM
same,IC50,[5],1.8 nM
same,IC50,[6],1.9 nM
C=C(CC[C@@H](C)[C@H]1CC[C@H]2C3=CC(=O)[C@H]4[C@H](O)[C@@H](O)CC[C@]4(C)[C@H]3CC[C@]12C)C(C)COC (stereo partly drawn),IC50,[2],> 10000 nM
same,IC50,[3],2600 nM
same,IC50,[4],> 10000 nM
same,IC50,[5],> 10000 nM
same,IC50,[6],> 10000 nM
same,viability at 10 µM,[1],33.2 to 41.6%
CC(C)[C@H]1CC[C@H](CO)c2c(O)cc(C(=O)O)cc21,viability at 10 µM,[1],33.2 to 41.6%
C=C1CC[C@H](C(C)C)[C@@H](/C=C(\CC(=O)O)C(=O)O)[C@@H]1O,viability at 10 µM,[1],33.2 to 41.6%
CC(=O)OC/C(=C\[C@@H]1[C@@H](C(C)C)CC[C@@]2(O)COC(=O)[C@@H]12)C(=O)O,viability at 10 µM,[1],33.2 to 41.6%
C=C(C)[C@@]12O[C@@H]1[C@@]1(C)C(=CC2=O)CC[C@@H](O)[C@@H]1C,viability at 10 µM,[1],33.2 to 41.6%
CC(C)[C@H]1CC[C@@H](CO)c2c(O)cc(C(=O)O)cc21,viability at 10 µM,[1],33.2 to 41.6%

# From ChEMBL document CHEMBL4316657, “Sesquiterpenes from an Endophytic Aspergillus flavus” (J Nat Prod, 2019)
